Laboratory results published in ChEMBL document CHEMBL4422635, “Structure-Based Discovery of a Subtype-Selective Inhibitor Targeting a Transient Receptor Potential Vanilloid Channel” (J Med Chem, 2019).
Activity calls are given as the source filed them. No cut-off for these calls is given here.

Experiments:
[1] = tested on: Transient receptor potential cation channel subfamily V member 1 (Mus musculus), Q704Y3 [T551L]; test: Antagonist activity at mouse TRPV1 T551L mutant expressed in HEK293T cells assessed as inhibition of 2-APB evoked currents at > 1 uM at -60 mV holding potential by whole-cell patch clamp assay; assay type: cell-based
Transient receptor potential cation channel subfamily V member 1 (Mus musculus), Q704Y3 [T551L], sequence (Q704Y3 whole entry T551L): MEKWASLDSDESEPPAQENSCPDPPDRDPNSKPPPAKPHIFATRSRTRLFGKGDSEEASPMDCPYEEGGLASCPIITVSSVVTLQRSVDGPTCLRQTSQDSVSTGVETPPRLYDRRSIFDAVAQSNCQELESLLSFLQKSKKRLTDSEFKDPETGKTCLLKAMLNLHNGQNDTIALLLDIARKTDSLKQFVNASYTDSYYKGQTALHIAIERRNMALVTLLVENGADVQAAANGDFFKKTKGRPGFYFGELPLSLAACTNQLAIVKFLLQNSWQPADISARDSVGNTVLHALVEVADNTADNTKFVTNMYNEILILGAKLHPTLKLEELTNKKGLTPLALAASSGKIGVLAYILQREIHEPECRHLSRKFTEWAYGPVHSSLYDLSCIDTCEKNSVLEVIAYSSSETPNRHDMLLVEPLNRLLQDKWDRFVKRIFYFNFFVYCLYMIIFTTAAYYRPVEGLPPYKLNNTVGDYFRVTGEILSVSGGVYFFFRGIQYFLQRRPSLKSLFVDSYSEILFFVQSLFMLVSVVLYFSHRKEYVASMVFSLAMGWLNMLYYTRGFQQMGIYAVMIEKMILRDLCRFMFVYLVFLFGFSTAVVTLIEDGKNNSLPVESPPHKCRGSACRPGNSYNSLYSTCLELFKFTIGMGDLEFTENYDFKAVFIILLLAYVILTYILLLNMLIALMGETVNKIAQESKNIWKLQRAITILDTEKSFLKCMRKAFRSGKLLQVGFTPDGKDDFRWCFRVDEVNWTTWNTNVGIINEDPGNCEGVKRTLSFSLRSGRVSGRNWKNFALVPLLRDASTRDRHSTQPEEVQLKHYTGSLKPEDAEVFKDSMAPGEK
Method in brief: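 Whole-cell voltage clamp of transiently transfected HEK293T cells co-expressing GFP, recorded 36-96 h post-transfection. Hold -60 mV; pipettes 3-7 MΩ. Bath 165 mM NaCl, 10 mM HEPES pH 7.3; pipette 140 mM KCl, 10 mM HEPES pH 7.3. Room temperature (~25 °C). IC50 from Hill fits of I/I0, the current ratio after vs before inhibitor; mean ± SEM.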

PC-3M [2] = test: Antimetastatic activity in human PC3M cells transfected with TRPV2 siRNA at 5 to 20 uM after 24 hrs by transwell migration assay; assay type: functional, cell-based
Homo sapiens = species: Homo sapiens; test: Inhibition of LPA-induced TRPV2/LPAR1 mediated cell migration in human PC3M cells at 20 uM after 24 hrs by transwell migration assay; assay type: cell-based
PC-3M [3] = test: Cytotoxicity against human PC3M cells assessed as reduction in cell viability up to 20 uM after 48 hrs by SRB assay; assay type: cell-based
Method in brief: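 PC-3M cells kept in RPMI 1640 with 10% FBS at 37 °C, 5% CO2.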

Q: Which results are given for `CCCN(C)c1cc(C(F)(F)F)nc(SCCC(=O)NCc2ccco2)n1`?
A: inhibition [1]: Active; Activity (PC-3M [2]): inactive; inhibition (Homo sapiens): Active; Activity (PC-3M [3]): Non-Toxic
